The sample as a whole holds a higher share of hits than the screen did.
HUVEC inhibit = inhibitors of human endothelial cell proliferation; HUVEC proliferation, CellTiter-Glo luminescence, 72 h; hits give low values; viability, % at 10 µM (by protocol); 86,000 compounds, 1.1% hits; AID 648;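 active = viability at or below 30%; inactive = viability above 30%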;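 note: 100% = median luminescence of DMSO-only cell control wells on each plate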
Lung fibro prol = blocks proliferation of human lung fibroblasts | LL 47 human lung fibroblast viability, ATP luminescence; hits give low values | viability, % at 10 µM | 85,000 compounds, 1.1% hits | AID 719;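 active = viability at or below 50% in the single dose screen; inactive = viability above 50%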;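 note: compound exposure lasted 72 h before the ATP readout; 100% = median luminescence of untreated cell-only wells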
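Test system: LL 47 human lung fibroblasts / Quantity: 1,150 cells in each well / Medium: IMEM growth medium with 15% fetal bovine serum / Incubation: 72 h compound exposure at 37 °C after overnight plating / Detection: CellTiter-Glo luminescence measuring cellular ATP / Read-out: % viability versus median cells-only luminescence / Benchmarks: cell-only wells, no compound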
H69AR growth 86K = growth inhibitors of human H69AR lung tumor cells; AID 598; viability, % at 10 µM; H69AR lung tumor viability, ATP luminescence, 72 h; hits give low values; 85,000 compounds, 6% hits;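 active = viability at or below 40%; inactive = viability above 40%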;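 note: multidrug resistant small cell line overexpressing MRP-1 efflux transporter; 100% = mean luminescence of untreated control wells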
HCT116 PTEN-null = growth suppressors of cells with PTEN tumor suppressor deletion | HCT116 PTEN-null viability, CellTiter-Glo, 60 h; hits give low values | viability, % at 10 µM | 140,000 compounds, 1.2% hits | AID 827;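 active = viability at or below a set limit, 4 SD under the median of all tested compounds, cut at about 3.7% in these data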;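 note: PTEN knockout HCT116 line with beta catenin targeted HCT116 as companion control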
HCT116 bCat-KO = beta-catenin-lacking colon tumor cell growth suppression | AID 818 | HCT116 beta-catenin knockout viability, CellTiter-Glo, 60 h; hits give low values | viability, % at 10 µM | 140,000 compounds, 1.5% hits;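 active = viability at or under a set limit, the compound median less 4 SD, cut at about 6% in these data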;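 note: 0% = Hyamine 1622 control at 20 µM and 100% = untreated cell control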
* marks the source's active call; other numbers are inactive results.

For Cc1nn(-c2ccccc2)c2sc(C(=O)OC3CCOC3=O)cc12 (stereo not drawn) the results were HUVEC inhibit 88, Lung fibro prol 97, H69AR growth 86K 91, HCT116 PTEN-null 97 and HCT116 bCat-KO 100.
`CCCN(CCO)Cc1cccc(Br)c1` gave HUVEC inhibit 88, Lung fibro prol 38*, H69AR growth 86K 87, HCT116 PTEN-null 92 and HCT116 bCat-KO 98.
CCCCCCOC(=O)C(C#N)c1nc2ccccc2nc1N1CCOCC1 (stereo not drawn) was read as HUVEC inhibit 82, Lung fibro prol 91, H69AR growth 86K 82, HCT116 PTEN-null 86 and HCT116 bCat-KO 83.
O=C1c2ccccc2-c2nnc(-c3ccccc3)cc21 was read as HCT116 PTEN-null 13 and HCT116 bCat-KO 15.
Screening CCN1CCN(c2cc(C)c3cc(NC(=O)Cc4ccccc4OC)ccc3n2)CC1 returned HCT116 PTEN-null 76 and HCT116 bCat-KO 59.
CC(=O)N1CCc2ccc(S(=O)(=O)N3CCN(C)CC3)cc21 was read as HCT116 PTEN-null 97 and HCT116 bCat-KO 105.
Screening Cc1cc(O)c(-c2cc(C(=O)Nc3ccc(S(=O)(=O)N4CCOCC4)cc3)[nH]n2)cc1C returned HUVEC inhibit 45, Lung fibro prol 49*, H69AR growth 86K 33*, HCT116 PTEN-null 9 and HCT116 bCat-KO 15.
Screening CCn1c(SCC(=O)Nc2nc(C)cs2)nnc1C(NC(=O)c1ccccc1Cl)C(C)C (stereo not drawn) returned HUVEC inhibit 94, Lung fibro prol 99, H69AR growth 86K 38*, HCT116 PTEN-null 93 and HCT116 bCat-KO 95.
`CCC(C)NC(=O)C1CC(c2cccc(OC)c2)=NO1` (stereo not drawn) gave HUVEC inhibit 92, Lung fibro prol 90, H69AR growth 86K 86, HCT116 PTEN-null 94 and HCT116 bCat-KO 104.
Screening O=C(c1ccc(Cl)cc1)C(Cn1cncn1)C(Sc1ccccc1)c1ccccc1 (stereo not drawn) returned HCT116 PTEN-null 5 and HCT116 bCat-KO 5.6*.
For CCn1c(SCC(=O)Nc2ccc3c(c2)c2ccccc2n3CC)nnc1-c1cnccn1 the results were HUVEC inhibit 97, Lung fibro prol 95, H69AR growth 86K 18*, HCT116 PTEN-null 63 and HCT116 bCat-KO 38.
`Cc1c(C(=O)Nc2cccc(Cl)c2)oc2ccc(S(=O)(=O)N3CCC4(CC3)OCCO4)cc12` gave HUVEC inhibit 49, Lung fibro prol 81, H69AR growth 86K 13*, HCT116 PTEN-null 28 and HCT116 bCat-KO 45.
For COC(=O)c1ccc(NC2(C#N)C(=O)Nc3ccccc32)cc1 (stereo not drawn) the results were HUVEC inhibit 86, Lung fibro prol 95, H69AR growth 86K 23*, HCT116 PTEN-null 88 and HCT116 bCat-KO 87.
For CCOc1ccccc1-c1nc(-c2cc3ccc(C)cc3[nH]c2=O)no1 the results were HUVEC inhibit 89, Lung fibro prol 100, H69AR growth 86K 40*, HCT116 PTEN-null 76 and HCT116 bCat-KO 87.
O=[N+]([O-])c1c(NCCCO)cc(SCc2ccco2)c2nonc12 was read as HCT116 PTEN-null 58 and HCT116 bCat-KO 10.
Screening CC(C)c1ccc2oc(=O)cc(CN3CCN(c4ccc(F)cc4)CC3)c2c1 returned HUVEC inhibit 70, Lung fibro prol 92, H69AR growth 86K 69, HCT116 PTEN-null 65 and HCT116 bCat-KO 60.
For Cc1oc2c(C)c3oc(=O)c4c(c3cc2c1C)CCCC4 the results were HUVEC inhibit 81, H69AR growth 86K 14*, HCT116 PTEN-null 63 and HCT116 bCat-KO 66.
For CCCc1nnc(NC(=O)CCCN2C(=O)c3ccccc3C2=O)s1 the results were HUVEC inhibit 99, Lung fibro prol 99, H69AR growth 86K 92, HCT116 PTEN-null 95 and HCT116 bCat-KO 90.
For Cc1ccc2[nH]c(=O)c(CN(Cc3ccco3)C(=O)c3cccs3)cc2c1 the results were HUVEC inhibit 92, Lung fibro prol 95, H69AR growth 86K 83, HCT116 PTEN-null 91 and HCT116 bCat-KO 91.
`CCc1ccc(N2C(=O)c3sc4nnc(-c5ccccc5)c(=O)n4c3C2=O)cc1` gave HUVEC inhibit 81, Lung fibro prol 61, H69AR growth 86K 30*, HCT116 PTEN-null 86 and HCT116 bCat-KO 101.
O=C(N/N=C/C=C\c1ccccc1[N+](=O)[O-])c1cc(-c2ccc3ccccc3c2)n[nH]1 was read as HCT116 PTEN-null 5 and HCT116 bCat-KO 4.7*.
`Cc1c(NC(=O)C2CCCNC2=O)c(=O)n(-c2ccccc2)n1C` (stereo not drawn) gave HUVEC inhibit 94, H69AR growth 86K 39*, HCT116 PTEN-null 39 and HCT116 bCat-KO 37.
`Cc1cc(C(=O)NCCN2CCN(c3cccc(Cl)c3)CC2)n(-c2ccccc2)n1` gave HUVEC inhibit 53, Lung fibro prol 58, H69AR growth 86K 29*, HCT116 PTEN-null 19 and HCT116 bCat-KO 10.
Cc1sc2ncnc(SCC(=O)NC3CC3)c2c1C was read as HCT116 PTEN-null 107 and HCT116 bCat-KO 101.
Screening N#CC1(C#N)COC23CCCCC2C1(C#N)C(=N)O3 (stereo not drawn) returned HUVEC inhibit 78, Lung fibro prol 66, H69AR growth 86K 8.2*, HCT116 PTEN-null 102 and HCT116 bCat-KO 96.
Cc1ccc2c(c1)-c1c(ssc1=S)C(C)(C)N2C(=O)CSc1nncn1C was read as HUVEC inhibit 89, Lung fibro prol 92, H69AR growth 86K 79, HCT116 PTEN-null 63 and HCT116 bCat-KO 67.
`CCOC(=O)c1c(NC(C)=O)sc2c(OC)c(Br)ccc12` gave HUVEC inhibit 80, Lung fibro prol 94, H69AR growth 86K 38*, HCT116 PTEN-null 76 and HCT116 bCat-KO 62.
`CCCCCCOC(=O)Cc1c(C)nc(-c2ccccc2)[nH]c1=O` gave HUVEC inhibit 95, Lung fibro prol 102, H69AR growth 86K 90, HCT116 PTEN-null 90 and HCT116 bCat-KO 81.
Cc1cc(-c2nn3c(-c4ccccc4)nnc3s2)c2ccccc2n1 was read as HUVEC inhibit 77, Lung fibro prol 99, H69AR growth 86K 77, HCT116 PTEN-null 58 and HCT116 bCat-KO 67.
`Cc1ccc(NC(=O)c2ccc(Nc3c([N+](=O)[O-])cc([N+](=O)[O-])cc3[N+](=O)[O-])cc2)cc1` gave HCT116 PTEN-null 2.3* and HCT116 bCat-KO 4.5*.
For O=S(=O)(c1ccc2nc(SCc3cccc(Cl)c3)[nH]c2c1)N1CCOCC1 the results were HCT116 PTEN-null 81 and HCT116 bCat-KO 75.
O=C(NCC1CCCO1)C1CCN(S(=O)(=O)Cc2ccccc2)CC1 (stereo not drawn) was read as HUVEC inhibit 96, Lung fibro prol 104, H69AR growth 86K 102, HCT116 PTEN-null 94 and HCT116 bCat-KO 93.
